Measured values taken from ChEMBL document CHEMBL1147762, “A new chemical tool for exploring the physiological function of the PDE2 isozyme” (Bioorg Med Chem Lett, 2006).
pIC50: −log10 of the molar value.

What was measured:
[1] = biological target: cGMP-dependent 3',5'-cyclic phosphodiesterase (Homo sapiens, UniProt O00408); test: Inhibitory activity against PDE2 by scintillation proximity assay
Procedure, shortened: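 Phosphodiesterase inhibition run as a scintillation proximity assay, with enzyme at a concentration in the linear range. Final substrate was 1 µM, below one-third of the enzyme K_M, so that IC50 approximates Ki. Values are means of n experiments with standard deviation.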

[2] = biological target: Dual 3',5'-cyclic-AMP and -GMP phosphodiesterase 11A (Homo sapiens, UniProt Q9HCR9); test: Inhibitory activity against PDE11 by scintillation proximity assay
Procedure, shortened: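 Phosphodiesterase inhibition run as a scintillation proximity assay, with enzyme at a concentration in the linear range. Values are means of n experiments with standard deviation.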

[3] = biological target: Adenosine receptor A3 (Homo sapiens) (UniProt P0DMS8); test: Percentage binding to adenosine A3 receptor at 10 uM
[4] = biological target: Delta-type opioid receptor (Homo sapiens) (UniProt P41143); test: Percentage binding to opioid delta at 10 uM
[5] = biological target: Mu-type opioid receptor (Homo sapiens) (UniProt P35372); test: Percentage binding to opioid mu at 10 uM
[6] = biological target: Platelet-activating factor receptor (Homo sapiens) (UniProt P25105); test: Percentage binding to PAF at 10 uM
[7] = biological target: 5-hydroxytryptamine receptor 1A (Homo sapiens) (UniProt P08908); test: Percentage binding to serotonin 5HT1A at 10 uM
[8] = biological target: Casein kinase II (Homo sapiens) (UniProt P67870+P68400+P19784); test: Inhibition of CK2 at 10 uM; format: protein-complex assay
[9] = biological target: Tyrosine-protein kinase Lck (Homo sapiens) (UniProt P06239); test: Inhibition of LCK at 10 uM
[10] = biological target: Type-2 angiotensin II receptor (Homo sapiens) (UniProt P50052); test: Percentage binding to angiotensin II type 2 receptor at 10 uM
[11] = Percentage binding to GABA at 10 uM
Procedure, shortened: (§1)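 Single-concentration screen within a panel of 54 receptors and ion channels, measuring binding or interaction at each target.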

[12] = biological target: Histamine H1 receptor (Homo sapiens) (UniProt P35367); test: Percentage binding to histamine H1 at 10 uM
[13] = biological target: Melanocortin receptor 4 (Homo sapiens) (UniProt P32245); test: Percentage binding to MCR4 at 10 uM
[14] = biological target: Substance-P receptor (Homo sapiens) (UniProt P25103); test: Percentage binding to neurokinin K1 at 10 uM
[15] = Percentage binding to neuronal NACHR at 10 uM; procedure, shortened: as §1
[16] = biological target: 5-hydroxytryptamine receptor 7 (Homo sapiens) (UniProt P34969); test: Percentage binding to serotonin 5HT7 at 10 uM
[17] = biological target: Mitogen-activated protein kinase 1 (Homo sapiens) (UniProt P28482); test: Inhibition of MAPK2 at 10 uM
[18] = biological target: Mitogen-activated protein kinase 14 (Homo sapiens) (UniProt Q16539); test: Inhibition of SAPK2a at 10 uM
[19] = biological target: Mitogen-activated protein kinase 11 (Homo sapiens) (UniProt Q15759); test: Inhibition of SAPK2b at 10 uM
[20] = biological target: Ribosomal protein S6 kinase alpha-5 (Homo sapiens) (UniProt O75582); test: Inhibition of MSK1 at 10 uM
[21] = biological target: Tyrosine-protein kinase CSK (Homo sapiens) (UniProt P41240); test: Inhibition of CSK at 10 uM
[22] = biological target: Serine/threonine-protein kinase Nek2 (Homo sapiens) (UniProt P51955); test: Inhibition of NEK2 at 10 uM
[23] = biological target: Voltage-gated L-type calcium channel (Homo sapiens, UniProt Q13936+Q13698+Q01668+O60840); test: Percentage binding to Ca2+ channel L at 10 uM; format: protein assay
[24] = biological target: Voltage-dependent N-type calcium channel subunit alpha-1B (Homo sapiens) (UniProt Q00975); test: Percentage binding to Ca2+ channel N at 10 uM
[25] = Half life in rat liver microsome; format: ADME; conditions: liver microsomes
[26] = Basolateral Caco-2 cell membrane permeability; format: ADME, cell-based; conditions: human
[27] = Volume of distribution in rat; format: ADME, organism-based; conditions: Sprague-Dawley, in vivo, read-out: Vdss

Mitogen-activated protein kinase 11 (Homo sapiens), sequence (Q15759 whole entry): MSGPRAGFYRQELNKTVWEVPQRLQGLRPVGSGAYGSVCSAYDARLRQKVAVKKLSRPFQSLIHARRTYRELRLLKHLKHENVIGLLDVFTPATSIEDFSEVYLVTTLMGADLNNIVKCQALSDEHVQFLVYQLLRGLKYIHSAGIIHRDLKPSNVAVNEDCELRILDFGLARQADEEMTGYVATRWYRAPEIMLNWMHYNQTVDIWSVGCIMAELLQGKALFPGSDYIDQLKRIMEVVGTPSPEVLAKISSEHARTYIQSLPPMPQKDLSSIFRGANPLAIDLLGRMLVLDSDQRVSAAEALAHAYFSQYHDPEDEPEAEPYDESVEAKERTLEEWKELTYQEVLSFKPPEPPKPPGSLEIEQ
Mitogen-activated protein kinase 14 (Homo sapiens), sequence (Q16539 whole entry): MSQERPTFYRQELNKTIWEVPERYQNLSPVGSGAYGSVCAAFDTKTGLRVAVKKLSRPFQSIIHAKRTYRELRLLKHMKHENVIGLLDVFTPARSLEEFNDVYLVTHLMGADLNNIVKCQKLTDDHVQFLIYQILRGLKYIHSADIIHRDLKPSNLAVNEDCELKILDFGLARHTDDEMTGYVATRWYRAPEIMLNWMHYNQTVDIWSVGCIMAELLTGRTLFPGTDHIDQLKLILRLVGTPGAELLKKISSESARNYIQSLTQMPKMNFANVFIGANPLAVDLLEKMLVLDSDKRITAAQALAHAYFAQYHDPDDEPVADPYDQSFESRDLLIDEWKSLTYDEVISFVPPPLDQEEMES
Adenosine receptor A3 (Homo sapiens), sequence (P0DMS8 whole entry): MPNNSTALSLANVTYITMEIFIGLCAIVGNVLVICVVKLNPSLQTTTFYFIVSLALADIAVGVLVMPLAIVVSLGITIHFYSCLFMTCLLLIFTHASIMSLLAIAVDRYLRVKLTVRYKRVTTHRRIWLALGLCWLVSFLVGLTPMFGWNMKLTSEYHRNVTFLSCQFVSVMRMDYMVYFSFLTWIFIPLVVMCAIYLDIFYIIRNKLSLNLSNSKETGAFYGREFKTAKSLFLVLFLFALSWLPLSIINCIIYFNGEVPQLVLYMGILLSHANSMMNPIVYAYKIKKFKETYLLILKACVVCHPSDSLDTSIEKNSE
cGMP-dependent 3',5'-cyclic phosphodiesterase, sequence (O00408 whole entry): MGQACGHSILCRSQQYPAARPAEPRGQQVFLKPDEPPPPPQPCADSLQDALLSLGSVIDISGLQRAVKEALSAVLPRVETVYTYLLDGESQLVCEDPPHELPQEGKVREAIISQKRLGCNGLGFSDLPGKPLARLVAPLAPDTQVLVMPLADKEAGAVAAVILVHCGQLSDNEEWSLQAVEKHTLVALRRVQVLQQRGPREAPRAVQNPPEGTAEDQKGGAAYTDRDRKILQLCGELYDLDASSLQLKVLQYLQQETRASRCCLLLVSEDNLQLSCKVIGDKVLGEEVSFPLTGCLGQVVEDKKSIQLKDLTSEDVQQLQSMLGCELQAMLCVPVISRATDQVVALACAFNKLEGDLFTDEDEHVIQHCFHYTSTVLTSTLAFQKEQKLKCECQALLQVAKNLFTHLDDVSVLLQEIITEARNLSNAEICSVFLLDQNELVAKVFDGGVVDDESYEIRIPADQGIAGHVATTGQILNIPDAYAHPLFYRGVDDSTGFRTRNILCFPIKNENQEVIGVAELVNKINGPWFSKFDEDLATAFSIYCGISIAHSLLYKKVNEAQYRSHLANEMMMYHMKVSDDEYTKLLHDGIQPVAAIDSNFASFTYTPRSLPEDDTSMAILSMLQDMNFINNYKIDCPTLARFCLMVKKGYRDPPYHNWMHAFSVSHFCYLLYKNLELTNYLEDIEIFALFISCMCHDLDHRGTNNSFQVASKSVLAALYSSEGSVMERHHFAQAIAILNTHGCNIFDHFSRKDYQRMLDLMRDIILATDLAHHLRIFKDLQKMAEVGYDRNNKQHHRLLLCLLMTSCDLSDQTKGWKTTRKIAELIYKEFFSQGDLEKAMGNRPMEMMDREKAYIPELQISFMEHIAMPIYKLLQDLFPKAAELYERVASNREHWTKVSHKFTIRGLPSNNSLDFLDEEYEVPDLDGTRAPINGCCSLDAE
Tyrosine-protein kinase Lck (Homo sapiens), sequence (P06239 2-509 limits assumed): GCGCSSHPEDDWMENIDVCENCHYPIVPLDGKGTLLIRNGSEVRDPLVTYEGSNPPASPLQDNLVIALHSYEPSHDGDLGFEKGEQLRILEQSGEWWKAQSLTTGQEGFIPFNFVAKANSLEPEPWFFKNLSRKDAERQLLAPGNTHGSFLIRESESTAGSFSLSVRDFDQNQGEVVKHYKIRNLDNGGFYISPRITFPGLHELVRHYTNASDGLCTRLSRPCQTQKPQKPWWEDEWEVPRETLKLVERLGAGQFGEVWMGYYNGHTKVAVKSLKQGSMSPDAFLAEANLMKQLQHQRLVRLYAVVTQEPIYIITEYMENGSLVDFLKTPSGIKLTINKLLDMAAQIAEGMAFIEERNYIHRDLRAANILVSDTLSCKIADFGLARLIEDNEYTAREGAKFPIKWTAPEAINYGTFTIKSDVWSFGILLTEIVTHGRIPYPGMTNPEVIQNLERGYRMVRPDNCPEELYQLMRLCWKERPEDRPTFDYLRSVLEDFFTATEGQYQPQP
Delta-type opioid receptor (Homo sapiens), sequence (P41143 whole entry): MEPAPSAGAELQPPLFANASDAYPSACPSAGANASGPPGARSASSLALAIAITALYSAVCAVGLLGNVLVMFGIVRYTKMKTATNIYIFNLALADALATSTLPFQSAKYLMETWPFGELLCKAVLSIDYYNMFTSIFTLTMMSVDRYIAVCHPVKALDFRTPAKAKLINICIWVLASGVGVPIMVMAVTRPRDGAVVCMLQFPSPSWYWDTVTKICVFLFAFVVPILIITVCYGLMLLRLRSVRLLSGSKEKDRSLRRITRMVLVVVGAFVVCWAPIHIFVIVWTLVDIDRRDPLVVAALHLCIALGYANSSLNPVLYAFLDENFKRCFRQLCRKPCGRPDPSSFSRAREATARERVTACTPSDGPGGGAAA
Platelet-activating factor receptor (Homo sapiens), sequence (P25105 whole entry): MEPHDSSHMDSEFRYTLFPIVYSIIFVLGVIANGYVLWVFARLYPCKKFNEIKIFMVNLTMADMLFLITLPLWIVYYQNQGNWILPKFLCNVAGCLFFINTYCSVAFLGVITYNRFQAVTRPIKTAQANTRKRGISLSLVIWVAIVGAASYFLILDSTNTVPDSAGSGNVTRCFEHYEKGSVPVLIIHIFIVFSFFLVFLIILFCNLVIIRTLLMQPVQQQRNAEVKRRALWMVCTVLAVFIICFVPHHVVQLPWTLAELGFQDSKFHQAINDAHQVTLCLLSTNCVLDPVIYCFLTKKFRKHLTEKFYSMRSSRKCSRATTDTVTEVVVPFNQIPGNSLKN
5-hydroxytryptamine receptor 1A (Homo sapiens), sequence (P08908 whole entry): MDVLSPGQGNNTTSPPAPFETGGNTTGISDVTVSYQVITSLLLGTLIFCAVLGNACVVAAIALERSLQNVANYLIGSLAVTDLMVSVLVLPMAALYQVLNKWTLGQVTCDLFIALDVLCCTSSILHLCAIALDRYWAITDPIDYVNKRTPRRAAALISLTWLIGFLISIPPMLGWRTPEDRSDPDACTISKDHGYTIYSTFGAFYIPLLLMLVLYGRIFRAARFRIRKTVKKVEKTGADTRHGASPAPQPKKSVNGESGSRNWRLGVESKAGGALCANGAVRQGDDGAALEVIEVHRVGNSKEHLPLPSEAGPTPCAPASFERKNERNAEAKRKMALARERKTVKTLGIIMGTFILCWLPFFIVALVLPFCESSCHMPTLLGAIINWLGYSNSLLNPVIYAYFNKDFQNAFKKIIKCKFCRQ
Tyrosine-protein kinase CSK (Homo sapiens), sequence (P41240 2-450 limits assumed): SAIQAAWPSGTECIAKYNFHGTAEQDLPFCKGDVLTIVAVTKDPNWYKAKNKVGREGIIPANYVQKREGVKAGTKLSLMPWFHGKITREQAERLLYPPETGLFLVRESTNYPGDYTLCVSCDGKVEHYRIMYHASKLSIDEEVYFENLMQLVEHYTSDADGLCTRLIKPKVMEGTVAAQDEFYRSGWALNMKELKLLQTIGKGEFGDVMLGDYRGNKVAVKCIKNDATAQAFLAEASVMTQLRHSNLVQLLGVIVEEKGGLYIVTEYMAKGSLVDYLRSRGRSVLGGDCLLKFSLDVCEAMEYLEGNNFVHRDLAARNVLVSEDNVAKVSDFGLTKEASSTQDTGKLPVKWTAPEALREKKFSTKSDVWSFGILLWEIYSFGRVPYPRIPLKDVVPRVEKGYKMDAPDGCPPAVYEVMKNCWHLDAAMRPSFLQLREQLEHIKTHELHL
Mitogen-activated protein kinase 1 (Homo sapiens), sequence (P28482 whole entry): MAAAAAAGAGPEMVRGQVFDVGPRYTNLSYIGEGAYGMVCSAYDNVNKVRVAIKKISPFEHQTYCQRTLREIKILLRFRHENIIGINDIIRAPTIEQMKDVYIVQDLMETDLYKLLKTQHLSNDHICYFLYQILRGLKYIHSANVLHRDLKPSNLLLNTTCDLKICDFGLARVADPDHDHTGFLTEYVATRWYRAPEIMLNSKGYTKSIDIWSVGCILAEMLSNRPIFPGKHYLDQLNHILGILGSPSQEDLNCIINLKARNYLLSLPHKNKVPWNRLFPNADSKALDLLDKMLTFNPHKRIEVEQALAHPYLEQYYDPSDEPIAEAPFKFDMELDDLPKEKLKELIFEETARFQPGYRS
Substance-P receptor (Homo sapiens), sequence (P25103 whole entry): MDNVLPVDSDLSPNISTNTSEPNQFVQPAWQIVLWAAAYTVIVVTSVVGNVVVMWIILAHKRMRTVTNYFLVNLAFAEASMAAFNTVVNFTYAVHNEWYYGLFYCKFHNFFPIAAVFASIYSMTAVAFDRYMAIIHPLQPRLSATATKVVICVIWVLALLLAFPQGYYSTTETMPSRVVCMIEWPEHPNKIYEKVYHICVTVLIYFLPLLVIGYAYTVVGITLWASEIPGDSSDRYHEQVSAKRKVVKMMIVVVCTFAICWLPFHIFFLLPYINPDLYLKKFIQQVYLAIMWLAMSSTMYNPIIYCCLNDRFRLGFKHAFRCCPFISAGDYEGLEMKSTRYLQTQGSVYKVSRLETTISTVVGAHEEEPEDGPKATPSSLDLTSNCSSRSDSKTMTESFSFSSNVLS

Q: With CN1C(=O)C(C(=O)Nc2nncs2)c2cc3occc3cc21 (configuration not stated) as the compound, how does the pIC50 [1] read?
A: 7.40

Q: And the pIC50 [2]?
A: 4.94

Q: What about the Activity [3] of the same compound?
A: 35%

Q: And the Activity [4]?
A: 3%

Q: What about the Activity [5] of the same compound?
A: 3%

Q: What about the Activity [6] of the same compound?
A: 21%

Q: And the Activity [7]?
A: 23%

Q: What about the inhibition [8] of the same compound?
A: 32%

Q: What about the inhibition [9] of the same compound?
A: 5%

Q: What about the Activity [10] of the same compound?
A: 4%

Q: And the Activity [11]?
A: 3%

Q: What about the Activity [12] of the same compound?
A: 7%

Q: And the Activity [13]?
A: 12%

Q: What about the Activity [14] of the same compound?
A: 0%

Q: What about the Activity [15] of the same compound?
A: 7%

Q: What about the Activity [16] of the same compound?
A: 0%

Q: What about the inhibition [17] of the same compound?
A: 12%

Q: What about the inhibition [18] of the same compound?
A: 0%

Q: What about the inhibition [19] of the same compound?
A: 5%

Q: What about the inhibition [20] of the same compound?
A: 6%

Q: What about the inhibition [21] of the same compound?
A: 5%

Q: And the inhibition [22]?
A: 0%

Q: What about the Activity [23] of the same compound?
A: 0%

Q: What about the Activity [24] of the same compound?
A: 0%

Q: What about the half-life [25] of the same compound?
A: 83 min

Q: What about the Papp [26] of the same compound?
A: 32 ×10⁻⁶ cm/s

Q: And the Vd [27]?
A: 0.1 L/kg
